From ChEMBL document CHEMBL1914443, “Inhibition of c-Kit, VEGFR-2 (KDR), and ABCG2 by analogues of OSI-930” (Bioorg Med Chem Lett, 2011)

Key:
[1] = target: Platelet-derived growth factor receptor alpha (Homo sapiens) (UniProt P16234); assay: Inhibition of PDGFRalpha using Tyr 04 peptide as substrate at 1 uM after 60 mins by Z'-LYTE assay
[2] = target: T1, Vascular endothelial growth factor receptor 2 (Homo sapiens, UniProt P35968); assay: Inhibition of KDR using Tyr 01 peptide as substrate at 10 uM after 60 mins by Z'-LYTE assay
[3] = target: Angiopoietin-1 receptor (Homo sapiens) (UniProt Q02763); assay: Inhibition of Tie-2 using Tyr 05 peptide as substrate at 10 uM after 60 mins by Z'-LYTE assay
[4] = target: T1, Vascular endothelial growth factor receptor 2; assay: Inhibition of KDR using Tyr 01 peptide as substrate at 1 uM after 60 mins by Z'-LYTE assay
[5] = target: Receptor-type tyrosine-protein kinase FLT3 (Homo sapiens) (UniProt P36888); assay: Inhibition of Flt3 using Tyr 02 peptide as substrate at 1 uM after 60 mins by Z'-LYTE assay
[6] = target: Platelet-derived growth factor receptor beta (Homo sapiens) (UniProt P09619); assay: Inhibition of PDGFRbeta using Tyr 04 peptide as substrate at 10 uM after 60 mins by Z'-LYTE assay
[7] = target: Vascular endothelial growth factor receptor 1 (Homo sapiens) (UniProt P17948); assay: Inhibition of VEGFR1 using Tyr 04 peptide as substrate at 1 uM after 60 mins by Z'-LYTE assay
[8] = target: T2, Mast/stem cell growth factor receptor Kit (Homo sapiens, UniProt P10721); assay: Inhibition of c-Kit using Tyr 06 peptide as substrate at 1 uM after 60 mins by Z'-LYTE assay
[9] = target: T2, Mast/stem cell growth factor receptor Kit; assay: Inhibition of c-Kit using Tyr 06 peptide as substrate at 10 uM after 60 mins by Z'-LYTE assay
[10] = target: Platelet-derived growth factor receptor alpha (Homo sapiens) (UniProt P16234); assay: Inhibition of PDGFRalpha using Tyr 04 peptide as substrate at 10 uM after 60 mins by Z'-LYTE assay
[11] = target: Vascular endothelial growth factor receptor 3 (Homo sapiens) (UniProt P35916); assay: Inhibition of VEGFR3 using Tyr 04 peptide as substrate at 10 uM after 60 mins by Z'-LYTE assay
[12] = target: Angiopoietin-1 receptor (Homo sapiens) (UniProt Q02763); assay: Inhibition of Tie-2 using Tyr 05 peptide as substrate at 1 uM after 60 mins by Z'-LYTE assay
[13] = target: Vascular endothelial growth factor receptor 1 (Homo sapiens) (UniProt P17948); assay: Inhibition of VEGFR1 using Tyr 04 peptide as substrate at 10 uM after 60 mins by Z'-LYTE assay
[14] = target: Vascular endothelial growth factor receptor 3 (Homo sapiens) (UniProt P35916); assay: Inhibition of VEGFR3 using Tyr 04 peptide as substrate at 1 uM after 60 mins by Z'-LYTE assay
[15] = target: Platelet-derived growth factor receptor beta (Homo sapiens) (UniProt P09619); assay: Inhibition of PDGFRbeta using Tyr 04 peptide as substrate at 1 uM after 60 mins by Z'-LYTE assay
[16] = target: Receptor-type tyrosine-protein kinase FLT3 (Homo sapiens) (UniProt P36888); assay: Inhibition of Flt3 using Tyr 02 peptide as substrate at 10 uM after 60 mins by Z'-LYTE assay
[17] = target: T3, ABCG2 (Homo sapiens, UniProt Q9UNQ0); assay: Inhibition of ATP-dependent ABCG2 pump assessed as ratio of compound IC50 for HEK/ABCG2-482-R2 cells to IC50 for HEK293/pcDNA3.1 cells after 72 hrs by MTT assay; settings: HEK/ABCG2-482-R2 cells versus HEK293/pcDNA3.1 cells, read-out: Ratio IC50
T3 sequence (Q9UNQ0 whole entry): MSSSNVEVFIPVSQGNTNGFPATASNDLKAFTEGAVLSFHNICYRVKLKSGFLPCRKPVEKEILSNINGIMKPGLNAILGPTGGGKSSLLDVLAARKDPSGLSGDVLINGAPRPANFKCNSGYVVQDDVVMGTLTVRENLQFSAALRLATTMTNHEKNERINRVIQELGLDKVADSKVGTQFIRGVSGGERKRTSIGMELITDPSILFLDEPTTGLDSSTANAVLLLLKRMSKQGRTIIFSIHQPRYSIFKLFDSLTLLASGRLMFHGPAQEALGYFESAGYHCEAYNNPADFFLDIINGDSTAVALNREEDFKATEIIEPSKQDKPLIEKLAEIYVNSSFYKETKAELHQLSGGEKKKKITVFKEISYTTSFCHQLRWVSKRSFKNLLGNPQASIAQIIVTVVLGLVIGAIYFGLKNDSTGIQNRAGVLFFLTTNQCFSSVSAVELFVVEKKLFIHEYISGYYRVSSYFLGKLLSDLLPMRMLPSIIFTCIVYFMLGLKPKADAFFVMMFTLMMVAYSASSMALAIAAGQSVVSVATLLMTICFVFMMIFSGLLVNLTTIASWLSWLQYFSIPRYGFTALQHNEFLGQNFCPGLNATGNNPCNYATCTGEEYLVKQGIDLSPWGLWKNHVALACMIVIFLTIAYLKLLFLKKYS
In short: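 Fold-resistance was calculated as mitoxantrone IC50 in HEK/ABCG2-482-R2 (wild-type ABCG2-transfected) cells divided by mitoxantrone IC50 in HEK293/pcDNA3 parental cells, with or without analogue at 10 μM. FTC at 2.5 μM served as the reference. Cell survival was measured by MTT. Results are means ± SD of at least three independent experiments, each run in triplicate.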

Receptor-type tyrosine-protein kinase FLT3 (Homo sapiens), sequence (P36888 whole entry): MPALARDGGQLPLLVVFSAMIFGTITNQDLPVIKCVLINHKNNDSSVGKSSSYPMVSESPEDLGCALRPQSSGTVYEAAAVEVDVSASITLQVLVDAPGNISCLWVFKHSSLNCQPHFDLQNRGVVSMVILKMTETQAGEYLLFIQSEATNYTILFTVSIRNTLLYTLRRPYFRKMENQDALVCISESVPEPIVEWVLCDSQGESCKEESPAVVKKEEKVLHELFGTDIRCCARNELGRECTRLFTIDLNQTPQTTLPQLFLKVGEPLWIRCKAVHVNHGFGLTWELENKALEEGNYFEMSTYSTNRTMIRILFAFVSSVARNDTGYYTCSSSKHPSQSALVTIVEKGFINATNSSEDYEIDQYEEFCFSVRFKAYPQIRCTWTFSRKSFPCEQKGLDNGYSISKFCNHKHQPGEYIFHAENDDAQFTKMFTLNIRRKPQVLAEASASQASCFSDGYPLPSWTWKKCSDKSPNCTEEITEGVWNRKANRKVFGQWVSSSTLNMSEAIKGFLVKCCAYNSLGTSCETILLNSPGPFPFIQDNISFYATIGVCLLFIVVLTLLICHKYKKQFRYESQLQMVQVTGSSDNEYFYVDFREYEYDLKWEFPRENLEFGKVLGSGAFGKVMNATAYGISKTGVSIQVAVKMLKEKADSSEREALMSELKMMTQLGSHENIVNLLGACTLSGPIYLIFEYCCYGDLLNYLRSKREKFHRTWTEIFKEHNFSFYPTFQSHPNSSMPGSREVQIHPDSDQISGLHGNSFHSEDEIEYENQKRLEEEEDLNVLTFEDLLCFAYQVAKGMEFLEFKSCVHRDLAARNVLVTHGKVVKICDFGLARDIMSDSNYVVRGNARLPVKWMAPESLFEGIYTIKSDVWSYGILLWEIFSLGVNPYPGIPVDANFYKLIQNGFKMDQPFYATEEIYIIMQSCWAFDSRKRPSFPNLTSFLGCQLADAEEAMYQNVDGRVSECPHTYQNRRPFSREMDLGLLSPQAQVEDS
T2 sequence (P10721 whole entry): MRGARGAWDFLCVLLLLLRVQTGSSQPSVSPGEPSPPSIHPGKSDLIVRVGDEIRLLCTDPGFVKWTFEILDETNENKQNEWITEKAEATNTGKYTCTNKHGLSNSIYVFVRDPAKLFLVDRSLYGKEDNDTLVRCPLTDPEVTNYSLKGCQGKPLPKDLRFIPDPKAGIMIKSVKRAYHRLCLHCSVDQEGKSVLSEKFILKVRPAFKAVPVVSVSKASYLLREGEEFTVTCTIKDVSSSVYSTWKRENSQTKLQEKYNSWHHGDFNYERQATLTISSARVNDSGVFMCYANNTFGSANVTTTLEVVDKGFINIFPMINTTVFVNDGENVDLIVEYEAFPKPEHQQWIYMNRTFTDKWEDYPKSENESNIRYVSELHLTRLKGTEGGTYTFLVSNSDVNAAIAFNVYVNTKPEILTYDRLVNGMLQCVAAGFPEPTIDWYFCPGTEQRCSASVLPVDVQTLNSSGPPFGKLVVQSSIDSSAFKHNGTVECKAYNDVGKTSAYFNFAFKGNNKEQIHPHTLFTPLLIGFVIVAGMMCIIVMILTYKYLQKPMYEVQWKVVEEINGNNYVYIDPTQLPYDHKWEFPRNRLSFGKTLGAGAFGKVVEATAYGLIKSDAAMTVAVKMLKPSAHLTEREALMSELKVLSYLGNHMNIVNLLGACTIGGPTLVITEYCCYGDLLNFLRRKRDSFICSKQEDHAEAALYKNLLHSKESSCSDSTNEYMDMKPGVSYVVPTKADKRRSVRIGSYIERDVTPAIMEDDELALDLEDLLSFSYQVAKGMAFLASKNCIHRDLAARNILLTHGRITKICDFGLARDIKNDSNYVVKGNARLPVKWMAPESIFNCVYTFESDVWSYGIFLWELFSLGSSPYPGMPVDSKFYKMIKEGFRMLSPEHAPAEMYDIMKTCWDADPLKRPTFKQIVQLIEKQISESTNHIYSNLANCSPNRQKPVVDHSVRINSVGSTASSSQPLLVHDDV
Platelet-derived growth factor receptor beta (Homo sapiens), sequence (P09619 whole entry): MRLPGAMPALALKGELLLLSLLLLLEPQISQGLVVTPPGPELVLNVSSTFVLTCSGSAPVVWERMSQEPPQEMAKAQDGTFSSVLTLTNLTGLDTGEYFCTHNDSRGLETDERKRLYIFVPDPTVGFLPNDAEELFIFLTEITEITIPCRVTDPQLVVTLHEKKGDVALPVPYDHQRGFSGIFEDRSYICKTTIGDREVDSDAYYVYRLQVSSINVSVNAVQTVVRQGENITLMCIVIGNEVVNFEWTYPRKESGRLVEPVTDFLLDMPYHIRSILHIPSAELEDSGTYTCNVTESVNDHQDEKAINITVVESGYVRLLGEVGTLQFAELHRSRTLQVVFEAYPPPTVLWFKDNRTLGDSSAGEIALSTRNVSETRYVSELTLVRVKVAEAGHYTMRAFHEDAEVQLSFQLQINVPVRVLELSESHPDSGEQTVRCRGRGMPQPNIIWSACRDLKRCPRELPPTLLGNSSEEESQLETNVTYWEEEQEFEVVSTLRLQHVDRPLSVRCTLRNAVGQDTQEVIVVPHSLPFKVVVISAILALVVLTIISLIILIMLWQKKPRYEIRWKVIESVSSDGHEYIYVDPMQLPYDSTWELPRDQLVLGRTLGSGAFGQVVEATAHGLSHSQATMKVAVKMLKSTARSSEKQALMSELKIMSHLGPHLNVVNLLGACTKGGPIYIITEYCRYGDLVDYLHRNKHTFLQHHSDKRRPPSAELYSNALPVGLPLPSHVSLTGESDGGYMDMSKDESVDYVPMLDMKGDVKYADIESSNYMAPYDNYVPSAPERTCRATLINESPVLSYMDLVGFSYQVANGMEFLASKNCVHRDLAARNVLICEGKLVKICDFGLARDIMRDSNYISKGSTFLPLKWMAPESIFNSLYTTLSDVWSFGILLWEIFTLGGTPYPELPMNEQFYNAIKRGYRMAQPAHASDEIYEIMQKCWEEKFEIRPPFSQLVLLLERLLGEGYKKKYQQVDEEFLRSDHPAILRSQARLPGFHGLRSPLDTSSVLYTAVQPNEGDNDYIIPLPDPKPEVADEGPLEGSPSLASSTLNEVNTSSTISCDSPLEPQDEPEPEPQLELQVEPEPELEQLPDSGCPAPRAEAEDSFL
Vascular endothelial growth factor receptor 1 (Homo sapiens), sequence (P17948 whole entry): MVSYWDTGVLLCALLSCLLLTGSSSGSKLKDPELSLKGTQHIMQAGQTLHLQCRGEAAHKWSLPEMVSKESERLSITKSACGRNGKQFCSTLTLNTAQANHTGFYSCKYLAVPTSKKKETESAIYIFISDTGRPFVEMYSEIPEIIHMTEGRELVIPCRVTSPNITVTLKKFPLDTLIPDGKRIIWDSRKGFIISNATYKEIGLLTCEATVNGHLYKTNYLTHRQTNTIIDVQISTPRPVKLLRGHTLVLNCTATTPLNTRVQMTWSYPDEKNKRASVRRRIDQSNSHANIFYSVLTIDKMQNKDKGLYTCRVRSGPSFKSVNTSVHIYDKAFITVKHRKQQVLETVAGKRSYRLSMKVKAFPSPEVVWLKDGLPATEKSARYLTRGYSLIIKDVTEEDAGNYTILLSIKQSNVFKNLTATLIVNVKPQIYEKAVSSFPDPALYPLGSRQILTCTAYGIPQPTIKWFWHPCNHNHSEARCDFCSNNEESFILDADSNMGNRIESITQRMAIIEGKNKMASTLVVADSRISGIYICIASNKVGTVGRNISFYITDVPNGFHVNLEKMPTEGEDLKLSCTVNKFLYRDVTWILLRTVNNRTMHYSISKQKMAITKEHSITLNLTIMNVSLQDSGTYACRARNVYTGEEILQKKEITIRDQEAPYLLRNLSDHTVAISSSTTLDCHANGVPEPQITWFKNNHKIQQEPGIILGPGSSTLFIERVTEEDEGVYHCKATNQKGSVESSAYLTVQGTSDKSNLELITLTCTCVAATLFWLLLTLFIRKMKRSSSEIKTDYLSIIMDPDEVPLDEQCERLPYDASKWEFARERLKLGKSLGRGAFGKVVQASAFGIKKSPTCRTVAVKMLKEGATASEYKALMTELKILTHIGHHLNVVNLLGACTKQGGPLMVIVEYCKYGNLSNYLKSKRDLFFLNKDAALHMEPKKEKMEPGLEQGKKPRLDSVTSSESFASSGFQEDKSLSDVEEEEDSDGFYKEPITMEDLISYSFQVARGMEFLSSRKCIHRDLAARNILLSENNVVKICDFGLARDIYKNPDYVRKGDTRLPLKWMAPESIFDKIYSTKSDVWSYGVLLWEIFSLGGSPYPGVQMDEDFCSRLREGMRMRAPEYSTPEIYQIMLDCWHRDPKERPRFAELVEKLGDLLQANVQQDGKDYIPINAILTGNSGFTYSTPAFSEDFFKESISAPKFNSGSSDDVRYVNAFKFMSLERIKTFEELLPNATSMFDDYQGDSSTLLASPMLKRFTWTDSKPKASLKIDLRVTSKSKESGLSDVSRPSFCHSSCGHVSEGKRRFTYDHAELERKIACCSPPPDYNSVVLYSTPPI

Compound | inhibition [1] [%] | inhibition [2] [%] | inhibition [3] [%] | inhibition [4] [%] | inhibition [5] [%] | inhibition [6] [%] | inhibition [7] [%] | inhibition [8] [%] | inhibition [9] [%] | inhibition [10] [%] | inhibition [11] [%] | inhibition [12] [%] | inhibition [13] [%] | inhibition [14] [%] | inhibition [15] [%] | inhibition [16] [%] | selectivity ratio at 72 h [17]
O=C(Nc1ccc(OC(F)(F)F)cc1)c1sccc1NCc1cccc([N+](=O)[O-])c1 | < 40 | < 40 | < 40 | < 40 | < 40 | < 40 | < 40 | < 40 | < 40 | < 40 | < 40 | < 40 | < 40 | < 40 | < 40 | < 40 | 
O=C(Nc1ccc(OC(F)(F)F)cc1)c1sccc1NCc1ccncc1[N+](=O)[O-] |  | < 40 |  | < 40 |  |  |  | < 40 | 80 |  |  |  |  |  |  |  | 
CC(=O)Nc1ccc(CNc2ccsc2C(=O)Nc2ccc(OC(F)(F)F)cc2)cc1 | < 40 | < 40 | < 40 | < 40 | < 40 | < 40 | < 40 | < 40 | < 40 | < 40 | < 40 | < 40 | < 40 | < 40 | < 40 | < 40 | 
CC(=O)Nc1cccc(CNc2ccsc2C(=O)Nc2ccc(OC(F)(F)F)cc2)c1 |  | < 40 |  | < 40 |  |  |  | < 40 | 58 |  |  |  |  |  |  |  | 
O=C(CBr)Nc1cccc(CN2C(=O)CN(c3ccc(OC(F)(F)F)cc3)C(=O)c3sccc32)c1 |  | < 40 |  | < 40 |  |  |  | < 40 | 41 |  |  |  |  |  |  |  | 
O=C(Nc1ccc(OC(F)(F)F)cc1)c1sccc1NCc1cccc(N=C=S)c1 | < 40 | < 40 | < 40 | < 40 | < 40 | < 40 | < 40 | < 40 | < 40 | < 40 | < 40 | < 40 | < 40 | < 40 | < 40 | < 40 | 
CC(=O)Nc1cc(CNc2ccsc2C(=O)Nc2ccc(OC(F)(F)F)cc2)ccn1 |  | 101 |  | 101 |  |  |  | 81 | 102 |  |  |  |  |  |  |  | 
O=C1c2c(O)ccc(O)c2C(=O)c2c(NCCNCCO)ccc(NCCNCCO)c21 [MITOXANTRONE] |  |  |  |  |  |  |  |  |  |  |  |  |  |  |  |  | 15.3
O=C(Nc1ccc(OC(F)(F)F)cc1)c1sccc1NCc1ccc([N+](=O)[O-])cc1 | < 40 | < 40 | < 40 | < 40 | < 40 | < 40 | < 40 | < 40 | < 40 | < 40 | < 40 | < 40 | < 40 | < 40 | < 40 | < 40 | 
O=C(Nc1ccc(OC(F)(F)F)cc1)c1sccc1NCc1ccc(N=C=S)cc1 | < 40 | < 40 | < 40 | < 40 | < 40 | < 40 | < 40 | < 40 | < 40 | < 40 | < 40 | < 40 | < 40 | < 40 | < 40 | < 40 | 

Second part, led by results:

inhibition [1] [%] | inhibition [2] [%] | inhibition [3] [%] | inhibition [4] [%] | inhibition [5] [%] | inhibition [6] [%] | inhibition [7] [%] | inhibition [8] [%] | inhibition [9] [%] | inhibition [10] [%] | inhibition [11] [%] | inhibition [12] [%] | inhibition [13] [%] | inhibition [14] [%] | inhibition [15] [%] | inhibition [16] [%] | Compound | selectivity ratio at 72 h [17]
< 40 | < 40 | < 40 | < 40 | < 40 | < 40 | < 40 | < 40 | < 40 | < 40 | < 40 | < 40 | < 40 | < 40 | < 40 | < 40 | Nc1cccc(CNc2ccsc2C(=O)Nc2ccc(OC(F)(F)F)cc2)c1 | 
 | 88 |  | 50 |  | 47 |  | 57 | 91 |  | 41 |  |  |  |  | 41 | Nc1cnccc1CNc1ccsc1C(=O)Nc1ccc(OC(F)(F)F)cc1 | 
< 40 | < 40 | < 40 | < 40 | < 40 | < 40 | < 40 | < 40 | < 40 | < 40 | < 40 | < 40 | < 40 | < 40 | < 40 | < 40 | Nc1ccc(CNc2ccsc2C(=O)Nc2ccc(OC(F)(F)F)cc2)cc1 | 
 | 54 |  | < 40 |  | 44 |  | < 40 | 68 |  |  |  |  |  |  |  | O=C(Nc1ccc(OC(F)(F)F)cc1)c1sccc1NCc1ccc(O)cc1 | 
< 40 | < 40 | < 40 | < 40 | < 40 | < 40 | < 40 | < 40 | < 40 | < 40 | < 40 | < 40 | < 40 | < 40 | < 40 | < 40 | Nc1ccccc1CNc1ccsc1C(=O)Nc1ccc(OC(F)(F)F)cc1 | 
< 40 | < 40 | < 40 | < 40 | < 40 | < 40 | < 40 | < 40 | < 40 | < 40 | < 40 | < 40 | < 40 | < 40 | < 40 | < 40 | O=C(Nc1ccc(OC(F)(F)F)cc1)c1sccc1NCc1ccccc1[N+](=O)[O-] | 
< 40 | < 40 | < 40 | < 40 | < 40 | < 40 | < 40 | < 40 | < 40 | < 40 | < 40 | < 40 | < 40 | < 40 | < 40 | < 40 | O=C(Nc1ccc(OC(F)(F)F)cc1)c1sccc1NCc1ccccc1N=C=S | 
< 40 | < 40 | < 40 | < 40 | < 40 | < 40 | < 40 | < 40 | < 40 | < 40 | < 40 | < 40 | < 40 | < 40 | < 40 | < 40 | CC(=O)Nc1ccccc1CNc1ccsc1C(=O)Nc1ccc(OC(F)(F)F)cc1 | 
